This is a sample that favours compounds with a hit; in the whole collection about 1.9% have one here.
Runt-CBFb FRET = inhibitors of RUNX1 Runt–CBFb binding, primary screen, biochemical, FRET, Cerulean-Runt, Venus-CBFb, uHTS; Runt-related transcription factor 1 (Homo sapiens) + Core-binding factor subunit beta …; Cerulean-Runt/Venus-CBFb FRET ratio 530/480, 1 h; inhibition, % at 20 µM; 220,000 tested, 0.46% active; AID 1496, 2009;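 active means inhibition over about 50% at 20 µM in the single-dose screen, limit read from the data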
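Reagent – Venus-CBFb binding partner, 100 nM · Assay system – Cerulean-tagged RUNX1 Runt domain (FRET donor) fusion protein · Input – 100 nM per protein · Incubation – two 1 h room-temperature incubations shielded from light · Measured by – FRET fluorescence · Medium – Tris buffer pH 7.5 with salts and BSA · Benchmarks – unlabeled CBFb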
LANA-H2A inh = blockers of LANA interaction with H2A/H2B – biochemical, FP readout, HTS, primary screen | inhibition, % (concentration not given with the values) | 320,000 tested, 0.6% active | AID 2629, 2010 | Protein LANA1 (Human herpesvirus 8 type P (isolate GK18)), Q9QR71 | cell-free LANA-H2A/H2B peptide, fluorescence polarization; in the data active means inhibition mostly above about 10%, no sharp cut-off; inactive means mostly below about 6.7%
HDAC3 inhib = HDAC3 deacetylase inhibitors, primary screen, biochemical, fluorescence, cell-free homogeneous; AID 2718, 2010; inhibition, % at 8.3 µM; recombinant HDAC3, fluorogenic peptide/trypsin coupled; 320,000 tested, 0.15% active; Histone deacetylase 3 (Homo sapiens), O15379; in the data active means inhibition above about 26%, passing the limit was not always enough
Target sequence (O15379 whole entry, looked up): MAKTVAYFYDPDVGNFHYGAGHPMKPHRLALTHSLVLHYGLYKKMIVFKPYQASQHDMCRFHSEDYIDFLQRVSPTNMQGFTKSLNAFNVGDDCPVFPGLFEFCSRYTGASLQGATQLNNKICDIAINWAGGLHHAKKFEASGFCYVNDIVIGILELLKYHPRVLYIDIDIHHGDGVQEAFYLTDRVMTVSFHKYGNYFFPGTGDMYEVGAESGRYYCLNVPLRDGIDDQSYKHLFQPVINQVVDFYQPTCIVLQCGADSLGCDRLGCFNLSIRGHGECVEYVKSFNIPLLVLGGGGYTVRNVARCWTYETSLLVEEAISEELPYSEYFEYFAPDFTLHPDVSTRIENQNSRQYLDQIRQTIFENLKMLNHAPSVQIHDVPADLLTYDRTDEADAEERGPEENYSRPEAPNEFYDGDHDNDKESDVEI
Runt-SMMHC FRET = inhibitors of RUNX1 Runt–CBFb-SMMHC binding, primary screen, biochemical, FRET, Cerulean-Runt, Venus-CBFb-SMMHC, uHTS; inhibition, % at 20 µM; Cerulean-Runt/Venus-CBFb-SMMHC FRET ratio 530/480, 1 h; 220,000 tested, 0.74% active; AID 1434, 2008; Runt-related transcription factor 1 (Homo sapiens) + Core-binding factor subunit beta …;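 active means mean inhibition across duplicate retests at 20 µM reaching about 50%, limit read from the data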;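 further: inhibitors lower the FRET ratio by blocking Runt binding to CBFb-SMMHC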
CaV13 ICDI inh = Disruptors of the CACNA1D IQ motif to Ca2+-dependent inactivation inhibitor domain association, primary screening, Förster resonance energy transfer in intact living …; AID 743397; inhibition, % at 12.3 µM; 340,000 tested, 0.098% active; HEK cells, CFP/YFP FRET ICDI-IQ, plate reader, 10 min; percent FRET-ratio fall versus neutral wells;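 active means mean replicate inhibition of at least 30% and at least 1% of replicates passing that level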
RanGTP-Imp inh = inhibitors of RanGTP-importin-beta interaction, primary screen, biochemical, FRET, CFP-Ran, YFP-importin-beta, homogeneous; cell-free CFP-Ran/YFP-importin-beta FRET ratio; inhibition, % (no concentration beside the values); AID 2216, 2009; 300,000 tested, 1.1% active;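 active means more than half of the replicate wells show a fall in the fluorescence ratio signal beyond about 16%, limit read from the data, passing the limit was not always enough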
Of the large screens only hits and unclear results are named; the others gave an inactive call.

N#C/C(=C/c1ccc(-c2cc(C(=O)O)cc(C(=O)O)c2)o1)c1nc2ccccc2s1	Runt-CBFb FRET 85, Runt-SMMHC FRET 69 (no result: CaV13 ICDI inh)
C#CCSc1nncn1C(=O)/C=C/c1ccccc1	HDAC3 inhib 73 (no result: Runt-CBFb FRET, CaV13 ICDI inh)
N#Cc1ccccc1/C=N/Nc1nc(-c2ccccc2)c2cc(Cl)ccc2n1	LANA-H2A inh 55.0
O=C(c1nc2ccccn2c1CN1CCCC(O)C1)N1CCN(C2CCCCC2)CC1 (stereo not given)	RanGTP-Imp inh 103.5 (no result: Runt-CBFb FRET, Runt-SMMHC FRET)
CCOc1cc(NC(=S)NCCCN2CCOCC2)c(OCC)cc1NC(=O)CC(C)C	none
C/C(N)=C(/C#N)C(=O)CSc1nc2ccccc2c(=O)n1CCCOC(C)C	none
CCc1nc2sc(C#N)c(N)c2c2c1CCCC2	none (no result: Runt-CBFb FRET, Runt-SMMHC FRET)
Clc1ccc(CN2CCCCCC2)cc1	none (no result: Runt-CBFb FRET, Runt-SMMHC FRET)
C/C(=N\N=C(N)N)c1cccc([N+](=O)[O-])c1	none
CCc1cc(=O)oc2c(CNCc3ccccc3F)c(O)c(Cl)cc12	RanGTP-Imp inh 36 (no result: Runt-CBFb FRET, Runt-SMMHC FRET)
Cc1ccc(NC(=O)CN(C)C(=O)c2ccc(NS(=O)(=O)c3ccc4[nH]c(=O)[nH]c4c3)cc2)cc1	LANA-H2A inh 29 (no result: Runt-CBFb FRET, Runt-SMMHC FRET, RanGTP-Imp inh)
Nc1c(Cl)ncnc1N/N=C/c1ccccn1	Runt-SMMHC FRET 78 (no result: RanGTP-Imp inh)
COc1ccc(CNC(=O)c2ccc(Br)o2)cc1	none
C[C@H]1C=C(C(=O)NCc2nc3ccccc3[nH]2)O[C@@H](OCCCCO)C1	none (no result: Runt-CBFb FRET, Runt-SMMHC FRET)
O=C(CN1CCc2[nH]c3ccccc3c2C1)N1CCCCC1	LANA-H2A inh 18.3
Cc1c(C)c2cc(Cl)c(O)c(CN3CCN(C)CC3)c2oc1=O	Runt-CBFb FRET 95.6, Runt-SMMHC FRET 126.6
COc1ccc(COC(=O)c2sc3nc4n(c(=O)c3c2C)CCC4)cc1	none (no result: Runt-CBFb FRET, Runt-SMMHC FRET)
O=c1c([N+](=O)[O-])c[nH]c2ccccc12	LANA-H2A inh 15
Cc1cc([N+](=O)[O-])nn1CC(=O)NC1CCCCC1	LANA-H2A inh 19 (no result: Runt-CBFb FRET, Runt-SMMHC FRET)
CCCCn1c(=O)nc2n(-c3ccc(C)cc3)c3ccccc3cc-2c1=O	Runt-CBFb FRET 54, Runt-SMMHC FRET 82, RanGTP-Imp inh 60
Cc1ccc(/C=C2/SC(=S)N(C3CCCCC3)C2=O)o1	none (no result: Runt-CBFb FRET, Runt-SMMHC FRET)
CC(=O)N1CCc2[nH]c3ccccc3c2C1	RanGTP-Imp inh 37.9
COC(=O)c1ccc(C(=O)OC)c(NC(=O)COC(=O)C2CC2C)c1 (stereo not given)	LANA-H2A inh 21 (no result: CaV13 ICDI inh)
O=C(CSc1cccc[n+]1[O-])Nc1ccccc1C(F)(F)F	none (no result: Runt-CBFb FRET, Runt-SMMHC FRET, RanGTP-Imp inh)
CC1(C)Cc2c(cnn2-c2ccc(F)cc2)C(NC(=O)C2=CC(=O)CC(C)(C)O2)C1 (stereo not given)	none (no result: Runt-CBFb FRET, LANA-H2A inh, HDAC3 inhib, Runt-SMMHC FRET, RanGTP-Imp inh)
c1ccc(-c2nc(-n3nc4ccccc4n3)nc3ccccc23)cc1	none
CCn1c(SCC(=O)c2ccccc2)nc2sc3c(c2c1=O)CCN(C)C3	Runt-SMMHC FRET 85
CN(/N=C/c1cc(Cl)cc(Cl)c1O)C(=S)NC(C)(C)C	Runt-SMMHC FRET 90
Clc1ccc(-c2nc(N3CCCCC3)nc3ccccc23)cc1	Runt-SMMHC FRET 88, RanGTP-Imp inh 25
O=Cc1ccc(OC(=O)CCCCC(=O)Oc2ccc(C=O)cc2)cc1	none (no result: Runt-CBFb FRET, Runt-SMMHC FRET)
CCOC(=O)CNc1c(-c2ccc(Cl)cc2)nc2cnccn12	RanGTP-Imp inh 33.3
CCOC(=O)N1CCN(c2nc(-c3ccccc3)c3ccccc3n2)CC1	RanGTP-Imp inh 18 (no result: Runt-CBFb FRET, Runt-SMMHC FRET, CaV13 ICDI inh)

Screens (PubChem)
